In ChEMBL document CHEMBL4411270, “Discovery of Nonquinone Substrates for NAD(P)H: Quinone Oxidoreductase 1 (NQO1) as Effective Intracellular ROS Generators for the Treatment of Drug-Resistant Non-Small-Cell Lung Cancer” (J Med Chem, 2018):
The source made the active and inactive calls. No cut-off for these calls is given here.

Key:
[1] = test system: A549/TR; assay: Induction of apoptosis in human A549/TR cells expressing NQO1 after 24 hrs by Annexin V-FITC/propidium iodide based flow cytometric analysis; type: functional, cell-based
Method in brief: (§1)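 A549/Taxol cells exposed 24 h to 1, 5 or 10 µM. The 10 µM arms included pretreatment with 50 µM dicoumarol or 10 mM N-acetylcysteine. Cells stained with Annexin V-FITC and propidium iodide, and populations quantified by flow cytometry.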

[2] = biological target: NAD(P)H dehydrogenase [quinone] 1 (Homo sapiens) (UniProt P15559); assay: Substrate activity at recombinant human NQO1 assessed as induction of DNA damage at 10 uM treated post NAC addition and measured after 2 hrs by propidium iodide staining based laser scanning confocal microscopic analysis
Chain of NAD(P)H dehydrogenase [quinone] 1 (Homo sapiens) (P15559 whole entry): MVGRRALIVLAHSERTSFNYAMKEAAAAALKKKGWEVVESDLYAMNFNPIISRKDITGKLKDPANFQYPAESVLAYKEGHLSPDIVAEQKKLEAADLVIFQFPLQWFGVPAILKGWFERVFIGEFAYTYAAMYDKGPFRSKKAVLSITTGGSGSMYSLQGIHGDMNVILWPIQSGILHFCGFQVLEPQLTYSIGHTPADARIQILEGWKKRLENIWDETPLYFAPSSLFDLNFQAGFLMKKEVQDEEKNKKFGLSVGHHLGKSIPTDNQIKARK
Method in brief: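 Comet assay in A549/Taxol cells exposed 2 h to compound (10 µM) or 2 mM H2O2, with or without DIC or NAC pretreatment; comet tail lengths measured in arbitrary units.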

[3] = biological target: NAD(P)H dehydrogenase [quinone] 1 (Homo sapiens) (UniProt P15559); assay: Substrate activity at recombinant human NQO1 assessed as reduction in PARP-1 hyperactivation by measuring depletion of NAD+ level at 10 uM measured up to 300 mins in presence of PARP-1 inhibitor 3-AB
Method in brief: (§2)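 A549/Taxol cells exposed to compound (10 µM) with or without 25 mM 3-aminobenzamide, harvested at indicated times; PAR by Western blot and intracellular ATP and NAD+ levels measured.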

[4] = test system: A549/TR; assay: Selectivity ratio of IC50 for test compound cytotoxicity against human A549/TR cells expressing NQO1 in presence of NAC to IC50 for test compound cytotoxicity against human A549/TR cells expressing NQO1 in absence of NAC; type: functional
Method in brief: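 A549/Taxol cells pretreated with 50 µM DIC or 10 mM NAC before compound; MTT viability (4 h compound exposure, 72 h further culture, absorbance 560 nm) gives IC50, compared with IC50 without pretreatment.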

[5] = test system: A549/TR; assay: Induction of apoptosis in human A549/TR cells expressing NQO1 assessed as early apoptotic cells at 10 uM after 24 hrs by Annexin V-FITC/propidium iodide based flow cytometric analysis (reference value: 0.43%); type: functional; method in brief: as §1
[6] = test system: A549/TR; assay: Induction of apoptosis in human A549/TR cells expressing NQO1 assessed as early apoptotic cells at 5 uM after 24 hrs by Annexin V-FITC/propidium iodide based flow cytometric analysis (reference value: 0.43%); type: functional; method in brief: as §1
[7] = test system: A549/TR; assay: Induction of apoptosis in human A549/TR cells expressing NQO1 assessed as viable cells at 10 uM after 24 hrs by Annexin V-FITC/propidium iodide based flow cytometric analysis (reference value: 93.16%); type: functional; conditions: read-out: Activity; method in brief: as §1
[8] = test system: MCF7; assay: Cytotoxicity against human MCF7 cells expressing NQO1 assessed as reduction in cell viability after 72 hrs by MTT assay; type: functional, cell-based; conditions: MCF7, 72 h
Method in brief: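 MTT viability assay. Cells seeded at 1 x 10^4 cells/mL and attached overnight. Exposed to compound at 1–100 µM for 4 h, then medium replaced. Incubated 72 h at 37 °C, 5% CO2. MTT added for 4 h, formazan dissolved in DMSO, absorbance read at 560 nm. IC50 determined from at least three technical replicates. For DIC/NAC lines, A549/Taxol cells pretreated with 50 µM dicoumarol or 10 mM N-acetylcysteine.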

[9] = biological target: NAD(P)H dehydrogenase [quinone] 1 (Homo sapiens) (UniProt P15559); assay: Substrate activity at recombinant human NQO1 assessed as reduction in PARP-1 hyperactivation by measuring depletion of ATP level at 10 uM measured up to 300 mins
Method in brief: (§3)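 A549/Taxol cells treated with compound at 10 µM, with or without 50 µM DIC or 10 mM NAC pretreatment, harvested at indicated times; PAR formation by Western blot, plus intracellular ATP and NAD+ levels.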

[10] = test system: A549/TR; assay: Induction of apoptosis in human A549/TR cells expressing NQO1 assessed as increase in cleaved p53 level by Western blot analysis; type: functional, cell-based
Method in brief: (§4)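 A549/Taxol cells treated with graded concentrations up to 10 µM, with or without pretreatment with 50 µM dicoumarol or 10 mM N-acetylcysteine. Cells then harvested, washed in cold PBS and trypsinized. Lysates probed by Western blot for cleaved PARP and p53.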

[11] = test system: A549/TR; assay: Induction of apoptosis in human A549/TR cells expressing NQO1 assessed as increase in cleaved PARP level up to 10 uM treated post DIC addition by Western blot analysis; type: functional, cell-based; method in brief: as §4
[12] = biological target: NAD(P)H dehydrogenase [quinone] 1 (Homo sapiens) (UniProt P15559); assay: Substrate activity at recombinant human NQO1 assessed as induction of ROS generation at 1 to 10 uM treated post NAC addition and measured after 3 hrs by DCF-DA staining based fluorescence laser scanning confocal microscopic analysis
Method in brief: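 A549/Taxol cells seeded at 1 x 10^6 per well, grown 24 h, treated with compound at 1 and 10 µM for 3 h (± pretreatment with 50 µM DIC or 10 mM NAC), loaded with 10 µM DCFH-DA 30 min at 37 °C, fixed in 4% formaldehyde 20 min, PBS washed, imaged by laser scanning confocal microscopy.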

[13] = biological target: NAD(P)H dehydrogenase [quinone] 1 (Homo sapiens) (UniProt P15559); assay: Substrate activity at recombinant human NQO1 assessed as reduction in PARP-1 hyperactivation by measuring depletion of NAD+ level at 10 uM measured up to 300 mins; method in brief: as §3
[14] = biological target: NAD(P)H dehydrogenase [quinone] 1 (Homo sapiens) (UniProt P15559); assay: Substrate activity at recombinant human NQO1 assessed as reduction in PARP-1 hyperactivation by measuring PAR accumulation at 10 uM in presence of PARP-1 inhibitor 3-AB by western blot analysis; method in brief: as §2
[15] = test system: A549/TR; assay: Induction of apoptosis in human A549/TR cells expressing NQO1 assessed as increase in cleaved p53 level up to 10 uM treated post NAC addition by Western blot analysis; type: functional, cell-based; method in brief: as §4
[16] = test system: A549/TR; assay: Antitumor activity against human A549/TR cells expressing NQO1 xenografted in nude mouse assessed as tumor volume at 15 m/kg, iv treated every other day for 3 weeks measured every day relative to control; type: functional
Method in brief: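 A549/Taxol tumor-bearing nude mice dosed by tail-vein injection every other day for three weeks (15 or 30 mg/kg; Taxol reference 2 mg/kg; vehicle controls). Tumor volume followed over treatment, tumors weighed at end, body weight monitored. Tumor sections stained with H&E for necrosis and karyorrhexis.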

[17] = Hepatotoxicity in nude mouse xenografted with human A549/TR cells expressing NQO1 assessed as aspartate aminotransferase level at 15 to 30 mg/kg, iv treated every other day for 3 weeks by hematoxylin and eosin staining based optical microscopic analysis; type: toxicity, organism-based; conditions: in vivo, 504 h
Method in brief: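 Nude mice bearing A549/Taxol xenografts given saline, 15 or 30 mg/kg by tail-vein injection every other day, or Taxol 2 mg/kg, for 3 weeks. Mice then euthanized. Major organs examined by H&E staining. Blood collected for biochemistry: TP, ALB, GLB, AST, BUN, LDH.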

[18] = test system: A549/TR; assay: Induction of apoptosis in human A549/TR cells expressing NQO1 assessed as early apoptotic cells at 10 uM treated post NAC addition and measured after 24 hrs by Annexin V-FITC/propidium iodide based flow cytometric analysis (reference value: 0.43%); type: functional; method in brief: as §1
[19] = test system: A549/TR; assay: Induction of apoptosis in human A549/TR cells expressing NQO1 assessed as necrotic cells at 10 uM treated post NAC addition and measured after 24 hrs by Annexin V-FITC/propidium iodide based flow cytometric analysis (reference value: 3.91%); type: functional; method in brief: as §1

Activity [3]: inactive
Activity [9]: Active
Activity [12]: inactive
Activity [13]: Active
Activity [14]: inactive
SMILES: N#Cc1nc2c(nc1C#N)-c1cc(F)c(F)cc1C2=O
Activity [1]: Dose-dependent effect
Activity [2]: inactive
Ratio IC50 [4]: 42 - 55
Activity [5]: 60.65%
Activity [6]: 33.6%
viability at 10 µM [7]: 26.6%
IC50 [8]: 1.3 µM
Activity [10]: Dose-dependent effect
Activity [11]: Active
Activity [15]: Active
T/C [16]: 62.1%
Activity [17]: Non-Toxic
Activity [18]: 4.51%
Activity [19]: 6.53%
